Screens deposited in PubChem by Broad Institute.
Cneo AK release = Cryptococcus neoformans cell lysis inducers, primary screen, AK release luminescence, single concentration; 0.2% of 360,000 active; lysis activity, % at 15 µM; C. neoformans lysis, adenylate kinase release luminescence, 4 h; normalised: neutral wells 0, clomiphene wells 100;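 active = mean lysis activity across replicates of at least 80%, whatever share of replicates individually reach that level; inactive = mean lysis activity below 80%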
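Test system: log-phase Cryptococcus neoformans yeast cells. Input: 5 × 10^6 yeast cells/mL. Medium: fresh YPD growth medium. Doses: single dose. Incubation: static 4 h at 37 °C with compound, 1 h detection. Measured by: luminescent adenylate kinase detection reagent. Read-out: signal increase indicating cell lysis. Benchmarks: Clomiphene.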
Xi reactivation = activators of inactive X chromosome reactivation, primary screen, imaging, XiGFP fibroblasts, GFP high-content imaging, set 2; activation, % at 7.58 µM; XiGFP mouse fibroblasts, % GFP-positive cells imaging, 3 d; cells co-treated with 5-aza-dC sensitizer; scaled so ellipticine positive control = 100%; 0.055% of 360,000 active; AID 743238, 2013;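 active = mean normalized replicate activation at least 10% and every replicate at or above 10%; inconclusive = only one of the two criteria met; inactive = mean below 10% and not all replicates reach 10%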;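 note: 0% = median of on-plate neutral control wells and 100% = ellipticine 6 µM median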
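Material: XiGFP fibroblasts, SV40-immortalized. Buffer or medium: DMEM plus 5-aza-dC sensitizer. Compound: single concentration per compound, delivered by pin transfer. Times: 3 days compound exposure. Controls: ellipticine 6 µM.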
CFTR F508del cor = F508del CFTR correction, initial screen, CFBE line, single point. 0.36% of 350,000 active. CFBE cells, YFP halide quenching; stimulated with forskolin plus potentiator P3; % fluorescence drop versus neutral controls. activity (quench increase), % at 7.58 µM. AID 720511, 2013;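 active = mean added fluorescence quench of at least 8% versus neutral control, with both replicates also reaching 8%; inconclusive = only one of the mean or replicate conditions met; inactive = mean below 8% and not both replicates reaching 8%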;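 note: cells transiently co-express mutant CFTR-F508del with the halide-sensitive YFP; corrector assay measuring rescue of mutant channel to the surface after 24 h compound exposure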
FN deposition inh = inhibitors of fibronectin matrix deposition, primary screen, AH1F cells, Alexa488-fibronectin fluorescence, plate reader | AID 743247, 2014 | inhibition, % at 12.6 µM | AH1F fibroblasts, overnight | 0.086% of 350,000 active;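 active = mean inhibition across replicates of 30% or more, regardless of how many single replicates reach that level; inconclusive = mean under 30% yet at least half of replicates reach 30%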;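 note: positive control wells lacked labelled fibronectin entirely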
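test system = AH1F fibroblasts assembling fluorescent fibronectin matrix | quantity = 10000 AH1F cells per well | buffer or medium = DMEM plus 2% serum, read in PBS | doses = single dose, pinned | incubation = 1 h cell attachment, overnight exposure to compound and label | detection = fluorescence at 485 nm excitation, 525 nm emission | read-out basis = inhibition from reduced deposited-fibronectin fluorescence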
DENV2 CPE = inhibitors of DENV2 cytopathic effect, primary screen, cell-based, plate reader, single concentration | CPE inhibition, % at 9.99 µM | AID 651640, 2012 | DENV2-infected cells, cytopathic effect rescue | 1.7% of 350,000 active; in the data active = CPE inhibition above about 20%, passing the limit was not always enough; inconclusive = no clear call, values can overlap the other calls; tested in BHK-21 cells;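 note: 0% = median of neutral control wells and 100% = median of positive control wells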
PGC1a acetyl inh = inhibitors of PGC1a acetylation signal, primary screen, cell-based, U2OS, AlphaScreen, inhibitor mode. AlphaScreen anti-acetyl-lysine; with virally co-expressed GCN5 acetyltransferase. inhibition, % at 15.6 µM. 0.17% of 350,000 active. AID 651687, 2012;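 active = every replicate shows inhibition of at least 40%; inconclusive = mean inhibition at least 40% but some replicate below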;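 note: 0% = neutral control wells and 100% = positive control wells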
An asterisk follows results filed as active; ? = inconclusive; · = no result shown. In the library only some 1.9% were active in any assay of this set; here they are far more common.

SMILES | Cneo AK release | Xi reactivation | CFTR F508del cor | FN deposition inh | DENV2 CPE | PGC1a acetyl inh
COc1ccccc1NS(=O)(=O)c1ccc(C)c(C(=O)Nc2cc(C)on2)c1 | 0.6 | 0.1 | 8.8* | 4.8 | -0.1 | 1.2
COc1ccc2c3c([nH]c2c1)[C@H](CO)N(C(=O)Nc1ccc(F)cc1)CC31CN(Cc2ccc(F)cc2)C1 | · | 0.3 | -5.3 | · | 13.8 | ·
COc1ccc(CN(C)C[C@@H]2OCCCC[C@H](C)Oc3ccc(NS(=O)(=O)c4ccccc4)cc3C(=O)N([C@H](C)CO)C[C@H]2C)cc1 | 3.5 | 0.2 | 1.9 | -5.3 | 31.9* | -3.6
O=C(C[C@@H]1C=C[C@@H](NC(=O)Nc2cc(F)ccc2F)[C@@H](CO)O1)Nc1ccccc1 | 1.7 | 0.0 | 0.7 | · | 17.2 | -8.7
CO[C@@H]1CN(C)C(=O)c2ccc(NC(C)=O)cc2OC[C@@H](C)N(C(=O)c2ccccc2F)C[C@H]1C | -3.8 | · | 0.0 | · | · | 4.9
Cc1cccc(S(=O)(=O)N2CCCCN3[C@@H](CO)[C@@H](c4ccc(-c5cccnc5)cc4)[C@@H]3C2)c1 | -0.4 | 0.0 | 4.7 | · | 28.2* | -17.8
COc1ccc2c3c(n(C)c2c1)[C@H](CO)N(Cc1ccccc1)CC31CCN(CC2CC2)CC1 | · | -0.1 | 0.6 | · | 9.5 | -13.4
O=C(c1ccccc1)N1CC2(C1)[C@@H](c1ccccc1)[C@@H](CO)N2Cc1ccccn1 | · | 0.2 | -0.2 | -17.1 | 21.0* | 3.5
CN(C)C(CNC(=O)c1c(F)cccc1Cl)c1ccco1 (stereo not drawn) | 6.8 | · | 1.7 | 1.4 | 21.2* | ·
O=C(C1CCCC1)N1CC[C@@H]2[C@H](CO)Nc3ccc(C4=CCCCC4)cc3[C@@H]21 | · | 0.0 | 0.7 | -1.3 | -3.6 | 9.5
O=C(N/N=C/c1ccc2c(c1)OCO2)c1cccc2ccccc12 | 0.0 | 0.2 | -2.4 | -4.1 | 2.7 | ·
O=C(C[C@@H]1C=C[C@@H](NC(=O)c2ccncc2)[C@@H](CO)O1)Nc1ccccc1 | · | -0.5 | -1.3 | -0.4 | 13.6 | 1.1
COc1ccc(NC(=O)N[C@H]2CC[C@@H](CCn3cc(-c4ccccn4)nn3)O[C@@H]2CO)cc1 | 7.6 | -0.3 | 1.5 | -10.3 | -2.5 | 5.2
O=S(=O)(c1cccs1)N1CCN(c2ccnc3cc(Cl)ccc23)CC1 | -1.3 | 0.0 | 1.2 | 2.8 | 64.0* | -12.9
O=C(CCN1CCCCC1)NCC[C@@H]1CC[C@H](NC(=O)c2ccc(F)cc2)[C@@H](CO)O1 | 85.6* | 0.0 | 2.5 | -9.0 | -8.4 | 10.8
C[C@H](CO)N1C[C@H](C)[C@H](CN(C)S(=O)(=O)c2ccc(Cl)cc2)OCCCC[C@H](C)Oc2ccc(NC(=O)CCCN(C)C)cc2C1=O | 0.0 | 0.1 | 0.8 | 1.8 | 21.4* | 6.0
C/C=C/c1ccc([C@H]2[C@@H](CO)N3CCCCN(C)C[C@H]23)cc1 | 1.3 | 0.1 | 0.9 | · | 54.1* | -5.2
NS(=O)(=O)c1ccc(Cl)c(S(N)(=O)=O)c1 | -1.1 | -0.7 | 10.5* | 2.4 | 11.0 | -11.0
C[C@@H]1CN([C@@H](C)CO)C(=O)c2cc(C#CC(C)(C)O)cnc2O[C@H]1CN(C)Cc1cncnc1 | -6.2 | 0.0 | 2.8 | 9.8 | 64.2* | -5.6
Cc1cc(OCC(=O)NC2CC(C)(C)NC(C)(C)C2)c(C)cc1Br | 8.3 | 0.2 | -0.1 | · | 42.1* | ·
COc1ccc(NC(=O)Nc2ccc3c(c2)[C@H]2C[C@H](CC(=O)NCc4ccc5c(c4)OCO5)O[C@H](CO)[C@H]2O3)cc1 | -4.0 | 0.1 | 0.3 | -9.7 | -2.8 | 5.0
O=C(c1ccccc1F)N1C[C@@H]2[C@H](c3ccccc31)[C@@H](CO)N2C(=O)c1ccncc1 | 1.4 | 0.0 | 1.1 | 0.0 | 7.4 | -2.1
Cc1noc(C)c1S(=O)(=O)Nc1ccc2c(c1)C(=O)N([C@H](C)CO)C[C@H](C)[C@H](CN(C)C(=O)CCC(F)(F)F)OCCCC[C@@H](C)O2 | -0.4 | -0.5 | -1.1 | · | 71.9* | 0.3
